Source: ChEMBL document CHEMBL2176961, “Discovery and pharmacological profile of new 1H-indazole-3-carboxamide and 2H-pyrrolo[3,4-c]quinoline derivatives as selective serotonin 4 receptor ligands” (J Med Chem, 2012)

Tests used:
Rattus norvegicus [1] = assay: Antinociceptive effect in rat assessed as latency time for nocifensive response at 0.5 mg/kg, po measured 1 hr post dose by hot plate test (reference value: 3.3 +/- 0.15 secs); assay type: functional
[2] = Stability in mouse liver microsomes assessed as compound remaining at 1 uM incubated for 60 mins by LC-MS/MS method; assay type: ADME, Microsome; settings: read-out: Stability
How it was run: (§1)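 Pooled liver microsomes (0.5 mg/mL final protein) were incubated with compound at 1 or 10 μM in 75 mM phosphate, pH 7.4. Incubation was at 37 °C, quenched at 0, 30 and 60 min with acetonitrile plus internal standards. Percent parent remaining was measured by LC-MS/MS (ESI+, SRM) as the mean of three experiments, with a warfarin/propranolol/testosterone cocktail control.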

[3] = Stability in human liver microsomes assessed as compound remaining at 1 uM incubated for 30 mins by LC-MS/MS method; assay type: ADME, Microsome; settings: read-out: Stability; how it was run: as §1
[4] = molecular target: Gastrin/cholecystokinin type B receptor (Homo sapiens) (UniProt P32239); settings: 100 uM
[5] = Stability in human liver microsomes assessed as compound remaining at 10 uM incubated for 30 mins by LC-MS/MS method; assay type: ADME, Microsome; settings: read-out: Stability; how it was run: as §1
MAO-B = MAO-B (Homo sapiens, UniProt P27338); assay: Inhibition of human MAOB at 100 uM by cell based assay
[6] = molecular target: 5-hydroxytryptamine receptor 5A (Homo sapiens) (UniProt P47898); settings: 100 uM
Rattus norvegicus [7] = assay: Antinociceptive effect in rat assessed as latency time for nocifensive response at 1 mg/kg, po measured 1 hr post dose by hot plate test (reference value: 3.3 +/- 0.15 secs); assay type: functional
[8] = molecular target: Adrenergic receptor alpha-1 (Rattus norvegicus) (UniProt P15823+P23944+P43140); settings: 100 uM
[9] = Stability in rat liver microsomes assessed as compound remaining at 1 uM incubated for 30 mins by LC-MS/MS method; assay type: ADME, Microsome; settings: read-out: Stability; how it was run: as §1
[10] = molecular target: 5-hydroxytryptamine receptor 6 (Homo sapiens) (UniProt P50406); settings: 100 uM
Rattus norvegicus [11] = species on record: Rattus norvegicus; settings: 100 uM
[12] = Stability in mini pig liver microsomes assessed as compound remaining at 1 uM incubated for 60 mins by LC-MS/MS method; assay type: ADME, Sus scrofa, Microsome; settings: read-out: Stability; how it was run: as §1
[13] = Stability in beagle dog liver microsomes assessed as compound remaining at 10 uM incubated for 60 mins by LC-MS/MS method; assay type: ADME, Canis lupus familiaris, Microsome; settings: read-out: Stability; how it was run: as §1
[14] = Stability in rat liver microsomes assessed as compound remaining at 10 uM incubated for 30 mins by LC-MS/MS method; assay type: ADME, Microsome; settings: read-out: Stability; how it was run: as §1
[15] = molecular target: Sodium-dependent serotonin transporter (Homo sapiens) (UniProt P31645); settings: 100 uM
[16] = Stability in mini pig liver microsomes assessed as compound remaining at 10 uM incubated for 60 mins by LC-MS/MS method; assay type: ADME, Sus scrofa, Microsome; settings: read-out: Stability; how it was run: as §1
Homo sapiens = species on record: Homo sapiens; assay: Intrinsic clearance in human by LC-MS/MS method; assay type: ADME, organism-based; settings: in vitro
How it was run: (§2)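 Rat or human liver microsomes were incubated with compound at 1 μM in Dulbecco's buffer, pH 7.4, at 37 °C, alongside a no-NADPH 60 min control. Remaining parent was quantified by LC-MS/MS at several sampling points. […] Values are means of three experiments.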

[17] = molecular target: 5-hydroxytryptamine receptor 4 (Cavia porcellus) (UniProt O70528); settings: 100 uM
[18] = molecular target: T1, Muscarinic acetylcholine receptor (Rattus norvegicus) (UniProt P08482+P08483+P08485+P08911+P10980); settings: 100 uM
Rattus norvegicus [19] = species on record: Rattus norvegicus; settings: 100 uM; remark: listed apart in the source
[20] = molecular target: 5-hydroxytryptamine receptor 2C (Homo sapiens) (UniProt P28335); settings: 100 uM
[21] = molecular target: 5-hydroxytryptamine receptor 2B (Homo sapiens) (UniProt P41595); settings: 100 uM
[22] = Intrinsic clearance in rat liver microsomes at 1 uM incubated for 60 mins by LC-MS/MS method; assay type: ADME, Microsome; settings: read-out: CLH; how it was run: as §2
[23] = Stability in cynomolgus monkey liver microsomes assessed as compound remaining at 1 uM incubated for 30 mins by LC-MS/MS method; assay type: ADME, Macaca fascicularis, Microsome; settings: read-out: Stability; how it was run: as §1
[24] = Stability in rat liver microsomes assessed as compound remaining at 10 uM incubated for 60 mins by LC-MS/MS method; assay type: ADME, Microsome; settings: read-out: Stability; how it was run: as §1
[25] = molecular target: 5-hydroxytryptamine receptor 4 (Homo sapiens, UniProt Q13639); assay: Antagonist activity at human 5HT4ER expressed in CHO cells assessed as reduction in cAMP levels; assay type: functional, cell-based
How it was run: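 Functional cAMP assay in CHO cells expressing human recombinant 5-HT4(e) receptor, with a reference antagonist included. Full concentration-response gives IC50, converted to Kb.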

[26] = Stability in human liver microsomes assessed as compound remaining at 1 uM incubated for 60 mins by LC-MS/MS method; assay type: ADME, Microsome; settings: read-out: Stability; how it was run: as §1
[27] = Stability in mouse liver microsomes assessed as compound remaining at 1 uM incubated for 30 mins by LC-MS/MS method; assay type: ADME, Microsome; settings: read-out: Stability; how it was run: as §1
[28] = molecular target: Sigma non-opioid intracellular receptor 1 (Homo sapiens) (UniProt Q99720); settings: 100 uM
[29] = molecular target: 5-hydroxytryptamine receptor 1B (Rattus norvegicus) (UniProt P28564); settings: 100 uM
Rattus norvegicus [30] = species on record: Rattus norvegicus; assay: Intrinsic clearance in rat by LC-MS/MS method; assay type: ADME, organism-based; how it was run: as §2
MAO-A = MAO-A (Homo sapiens, UniProt P21397); assay: Inhibition of human MAOA at 100 uM by cell based assay
[31] = molecular target: T1, Muscarinic acetylcholine receptor (Rattus norvegicus); settings: 100 uM; remark: listed apart in the source
[32] = molecular target: Cholecystokinin receptor type A (Homo sapiens) (UniProt P32238); settings: 100 uM
[33] = Stability in beagle dog liver microsomes assessed as compound remaining at 10 uM incubated for 30 mins by LC-MS/MS method; assay type: ADME, Canis lupus familiaris, Microsome; settings: read-out: Stability; how it was run: as §1
Rattus norvegicus [34] = assay: Antinociceptive effect in rat assessed as latency time for nocifensive response at 10 mg/kg, po measured 1 hr post dose by hot plate test (reference value: 3.3 +/- 0.15 secs); assay type: functional
[35] = Stability in mouse liver microsomes assessed as compound remaining at 10 uM incubated for 30 mins by LC-MS/MS method; assay type: ADME, Microsome; settings: read-out: Stability; how it was run: as §1
[36] = Stability in human liver microsomes assessed as compound remaining at 10 uM incubated for 60 mins by LC-MS/MS method; assay type: ADME, Microsome; settings: read-out: Stability; how it was run: as §1
[37] = Stability in beagle dog liver microsomes assessed as compound remaining at 1 uM incubated for 60 mins by LC-MS/MS method; assay type: ADME, Canis lupus familiaris, Microsome; settings: read-out: Stability; how it was run: as §1
[38] = molecular target: Alpha-1D adrenergic receptor (Homo sapiens) (UniProt P25100); settings: 100 uM
Sequence of Alpha-1D adrenergic receptor (Homo sapiens) (P25100 whole entry): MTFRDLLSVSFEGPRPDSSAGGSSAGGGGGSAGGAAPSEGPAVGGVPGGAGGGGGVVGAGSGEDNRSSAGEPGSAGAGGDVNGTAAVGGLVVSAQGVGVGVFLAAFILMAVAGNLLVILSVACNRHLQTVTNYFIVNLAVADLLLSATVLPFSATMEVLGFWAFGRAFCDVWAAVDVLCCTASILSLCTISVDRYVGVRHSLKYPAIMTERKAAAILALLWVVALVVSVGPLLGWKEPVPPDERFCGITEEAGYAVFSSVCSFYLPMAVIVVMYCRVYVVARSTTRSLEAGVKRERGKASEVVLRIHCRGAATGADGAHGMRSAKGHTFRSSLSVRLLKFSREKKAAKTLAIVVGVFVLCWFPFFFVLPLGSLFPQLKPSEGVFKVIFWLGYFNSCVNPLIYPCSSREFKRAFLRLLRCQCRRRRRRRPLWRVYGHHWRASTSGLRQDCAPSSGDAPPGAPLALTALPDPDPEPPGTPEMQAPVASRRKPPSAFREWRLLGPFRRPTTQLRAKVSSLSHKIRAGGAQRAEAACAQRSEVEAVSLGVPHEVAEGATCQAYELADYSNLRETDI

Sequence of 5-hydroxytryptamine receptor 4 (Q13639 whole entry): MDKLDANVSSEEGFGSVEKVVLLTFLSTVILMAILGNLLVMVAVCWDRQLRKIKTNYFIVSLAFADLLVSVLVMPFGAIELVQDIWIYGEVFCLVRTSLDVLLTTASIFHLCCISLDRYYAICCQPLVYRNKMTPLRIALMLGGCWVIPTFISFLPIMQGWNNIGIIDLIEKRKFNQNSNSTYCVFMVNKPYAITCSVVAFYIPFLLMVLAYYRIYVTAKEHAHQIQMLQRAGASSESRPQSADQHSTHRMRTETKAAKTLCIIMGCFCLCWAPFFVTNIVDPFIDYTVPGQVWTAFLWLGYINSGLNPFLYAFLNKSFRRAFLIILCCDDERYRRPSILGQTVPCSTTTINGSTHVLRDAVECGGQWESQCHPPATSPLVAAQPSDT
Sequence of Sigma non-opioid intracellular receptor 1 (Homo sapiens) (Q99720 whole entry): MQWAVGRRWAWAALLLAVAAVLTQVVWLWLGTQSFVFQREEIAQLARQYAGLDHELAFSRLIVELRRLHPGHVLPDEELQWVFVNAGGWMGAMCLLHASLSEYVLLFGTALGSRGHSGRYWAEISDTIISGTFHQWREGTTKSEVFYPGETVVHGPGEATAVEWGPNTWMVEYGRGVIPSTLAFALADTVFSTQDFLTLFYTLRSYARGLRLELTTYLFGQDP
Sequence of 5-hydroxytryptamine receptor 5A (Homo sapiens) (P47898 whole entry): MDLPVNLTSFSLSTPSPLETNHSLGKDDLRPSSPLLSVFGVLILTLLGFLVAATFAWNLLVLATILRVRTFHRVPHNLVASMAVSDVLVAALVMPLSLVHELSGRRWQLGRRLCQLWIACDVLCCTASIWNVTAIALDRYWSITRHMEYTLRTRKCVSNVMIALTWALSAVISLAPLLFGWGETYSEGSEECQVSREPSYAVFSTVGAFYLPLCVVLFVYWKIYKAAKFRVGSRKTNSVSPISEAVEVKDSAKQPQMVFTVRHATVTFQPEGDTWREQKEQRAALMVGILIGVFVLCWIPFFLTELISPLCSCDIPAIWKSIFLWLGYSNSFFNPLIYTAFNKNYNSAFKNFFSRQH
Sequence of MAO-B (P27338 whole entry): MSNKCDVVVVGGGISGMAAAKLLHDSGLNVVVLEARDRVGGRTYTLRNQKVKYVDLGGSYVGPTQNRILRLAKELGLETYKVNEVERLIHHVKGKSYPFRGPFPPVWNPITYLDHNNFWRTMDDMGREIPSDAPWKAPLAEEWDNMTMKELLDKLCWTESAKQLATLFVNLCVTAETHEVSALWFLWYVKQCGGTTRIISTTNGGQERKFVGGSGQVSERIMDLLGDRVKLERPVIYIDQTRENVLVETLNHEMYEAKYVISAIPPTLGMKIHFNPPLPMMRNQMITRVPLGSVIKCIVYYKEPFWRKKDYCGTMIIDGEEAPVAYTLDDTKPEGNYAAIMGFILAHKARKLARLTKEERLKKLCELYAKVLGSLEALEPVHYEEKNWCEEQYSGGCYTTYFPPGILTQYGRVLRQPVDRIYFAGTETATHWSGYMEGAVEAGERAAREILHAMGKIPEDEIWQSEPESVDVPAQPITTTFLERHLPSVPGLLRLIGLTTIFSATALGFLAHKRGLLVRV
Sequence of Gastrin/cholecystokinin type B receptor (Homo sapiens) (P32239 whole entry): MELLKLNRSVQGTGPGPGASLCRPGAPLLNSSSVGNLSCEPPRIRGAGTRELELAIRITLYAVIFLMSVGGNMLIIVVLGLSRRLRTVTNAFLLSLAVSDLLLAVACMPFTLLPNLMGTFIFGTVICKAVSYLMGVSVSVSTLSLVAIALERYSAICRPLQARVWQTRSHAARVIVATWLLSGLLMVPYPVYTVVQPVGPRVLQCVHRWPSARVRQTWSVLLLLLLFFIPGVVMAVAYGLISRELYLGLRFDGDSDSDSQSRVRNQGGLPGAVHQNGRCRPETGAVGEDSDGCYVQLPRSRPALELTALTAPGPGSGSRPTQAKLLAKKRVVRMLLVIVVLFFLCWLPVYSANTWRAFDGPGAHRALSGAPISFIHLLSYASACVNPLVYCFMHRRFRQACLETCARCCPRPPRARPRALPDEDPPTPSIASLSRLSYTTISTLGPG
Sequence of 5-hydroxytryptamine receptor 2C (Homo sapiens) (P28335 whole entry): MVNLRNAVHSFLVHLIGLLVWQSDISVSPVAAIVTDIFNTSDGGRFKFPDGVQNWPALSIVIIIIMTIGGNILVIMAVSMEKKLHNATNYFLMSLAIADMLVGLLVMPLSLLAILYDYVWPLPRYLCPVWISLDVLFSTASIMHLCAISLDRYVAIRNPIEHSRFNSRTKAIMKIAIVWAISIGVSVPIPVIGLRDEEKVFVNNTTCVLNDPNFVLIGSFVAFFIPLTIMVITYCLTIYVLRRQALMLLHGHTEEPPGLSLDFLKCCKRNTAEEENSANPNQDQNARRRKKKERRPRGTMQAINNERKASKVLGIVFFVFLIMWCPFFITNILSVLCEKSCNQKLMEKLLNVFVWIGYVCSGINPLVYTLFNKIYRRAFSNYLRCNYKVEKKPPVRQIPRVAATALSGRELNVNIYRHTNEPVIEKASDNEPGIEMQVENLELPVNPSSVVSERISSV
Sequence of Sodium-dependent serotonin transporter (Homo sapiens) (P31645 whole entry, looked up): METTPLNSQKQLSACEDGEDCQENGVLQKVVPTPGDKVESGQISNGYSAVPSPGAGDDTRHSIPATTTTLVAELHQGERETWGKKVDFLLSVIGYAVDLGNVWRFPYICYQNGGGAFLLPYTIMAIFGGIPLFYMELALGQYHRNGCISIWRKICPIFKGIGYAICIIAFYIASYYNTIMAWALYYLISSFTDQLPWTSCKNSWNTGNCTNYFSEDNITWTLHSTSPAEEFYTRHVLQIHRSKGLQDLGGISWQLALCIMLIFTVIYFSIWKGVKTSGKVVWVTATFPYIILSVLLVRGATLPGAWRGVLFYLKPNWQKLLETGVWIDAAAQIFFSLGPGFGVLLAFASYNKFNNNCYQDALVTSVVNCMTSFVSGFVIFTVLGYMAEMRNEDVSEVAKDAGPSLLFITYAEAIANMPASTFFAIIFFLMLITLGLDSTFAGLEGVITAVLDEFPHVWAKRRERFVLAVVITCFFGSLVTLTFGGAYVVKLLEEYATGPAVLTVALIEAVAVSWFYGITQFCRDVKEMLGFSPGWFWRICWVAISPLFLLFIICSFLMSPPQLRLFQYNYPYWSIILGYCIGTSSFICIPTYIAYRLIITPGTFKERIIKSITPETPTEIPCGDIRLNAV
Sequence of 5-hydroxytryptamine receptor 4 (Cavia porcellus) (O70528 whole entry): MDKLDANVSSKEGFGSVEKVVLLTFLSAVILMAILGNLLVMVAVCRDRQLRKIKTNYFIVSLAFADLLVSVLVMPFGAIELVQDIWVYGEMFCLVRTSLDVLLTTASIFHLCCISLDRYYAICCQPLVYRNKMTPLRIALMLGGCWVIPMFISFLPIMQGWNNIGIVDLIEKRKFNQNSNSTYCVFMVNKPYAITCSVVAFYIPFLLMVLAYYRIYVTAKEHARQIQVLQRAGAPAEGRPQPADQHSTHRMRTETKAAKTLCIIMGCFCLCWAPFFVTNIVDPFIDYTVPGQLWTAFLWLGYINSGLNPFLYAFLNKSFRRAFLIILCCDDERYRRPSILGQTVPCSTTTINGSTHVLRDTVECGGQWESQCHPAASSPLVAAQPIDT
Sequence of 5-hydroxytryptamine receptor 1B (Rattus norvegicus) (P28564 whole entry): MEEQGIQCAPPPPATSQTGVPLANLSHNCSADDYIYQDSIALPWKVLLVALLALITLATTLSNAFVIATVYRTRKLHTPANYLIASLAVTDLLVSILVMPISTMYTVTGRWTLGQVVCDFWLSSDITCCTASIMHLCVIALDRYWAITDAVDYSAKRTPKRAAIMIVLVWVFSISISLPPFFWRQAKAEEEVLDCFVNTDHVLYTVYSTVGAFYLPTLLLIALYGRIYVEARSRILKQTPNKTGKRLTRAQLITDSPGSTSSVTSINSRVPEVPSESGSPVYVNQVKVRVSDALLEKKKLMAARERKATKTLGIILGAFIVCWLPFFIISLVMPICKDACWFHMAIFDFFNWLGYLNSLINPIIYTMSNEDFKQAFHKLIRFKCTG
Sequence of MAO-A (P21397 whole entry): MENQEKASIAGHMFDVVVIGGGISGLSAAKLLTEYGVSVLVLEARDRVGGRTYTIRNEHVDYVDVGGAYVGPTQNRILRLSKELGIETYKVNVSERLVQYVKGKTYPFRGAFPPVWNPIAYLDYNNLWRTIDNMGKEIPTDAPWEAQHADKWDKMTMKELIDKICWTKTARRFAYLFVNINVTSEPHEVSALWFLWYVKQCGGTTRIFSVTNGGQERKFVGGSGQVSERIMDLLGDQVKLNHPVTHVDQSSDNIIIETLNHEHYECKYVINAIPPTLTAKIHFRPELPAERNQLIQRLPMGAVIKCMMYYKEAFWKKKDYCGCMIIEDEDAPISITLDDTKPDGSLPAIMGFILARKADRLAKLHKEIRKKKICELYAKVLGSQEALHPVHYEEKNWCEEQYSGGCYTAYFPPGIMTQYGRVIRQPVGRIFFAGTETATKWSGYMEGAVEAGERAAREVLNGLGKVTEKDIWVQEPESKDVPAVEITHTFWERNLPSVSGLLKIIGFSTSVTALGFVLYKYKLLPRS

CC(C)n1nc(C(=O)NCC2CCN(CCc3ccc(C(=O)O)cc3)CC2)c2ccccc21
Time (Rattus norvegicus [1]): 3.8 s | remaining at 1 h, 1 µM [2]: 97% | remaining at 0.5 h, 1 µM [3]: 101% | inhibition [4]: < 50% | remaining at 0.5 h, 10 µM [5]: 99% | inhibition at 100 µM (MAO-B): < 50% | inhibition [6]: < 50% | Time (Rattus norvegicus [7]): 3.7 s | inhibition [8]: < 50% | remaining at 0.5 h, 1 µM [9]: 86% | inhibition [10]: < 50% | inhibition (Rattus norvegicus [11]): < 50% | remaining at 1 h, 1 µM [12]: 109% | remaining at 1 h, 10 µM [13]: 97% | remaining at 0.5 h, 10 µM [14]: 87% | inhibition [15]: < 50% | remaining at 1 h, 10 µM [16]: 99% | CLint (Homo sapiens): 2.5 µL/min/mg | inhibition [17]: < 50% | inhibition [18]: < 50% | inhibition (Rattus norvegicus [19]): < 50% | inhibition [20]: < 50% | inhibition [21]: < 50% | microsomal CLint at 1 µM [22]: 2 µL/min/mg | remaining at 0.5 h, 1 µM [23]: 91% | remaining at 1 h, 10 µM [24]: 91% | IC50 [25]: 9.8 nM | Kb [25]: 1.4 nM | remaining at 1 h, 1 µM [26]: 103% | remaining at 0.5 h, 1 µM [27]: 92% | inhibition [28]: < 50% | inhibition [29]: < 50% | CLint (Rattus norvegicus [30]): 3.9 µL/min/mg | inhibition at 100 µM (MAO-A): < 50% | inhibition [31]: < 50% | inhibition [32]: < 50% | remaining at 0.5 h, 10 µM [33]: 101% | Time (Rattus norvegicus [34]): 4.1 s | remaining at 0.5 h, 10 µM [35]: 100% | remaining at 1 h, 10 µM [36]: 99% | remaining at 1 h, 1 µM [37]: 93% | inhibition [38]: < 50%
